According to ChEMBL document CHEMBL2086252, “Syntheses and evaluation of anticonvulsant activity of novel branched alkyl carbamates” (J Med Chem, 2012):
Calls of active or inactive are those of the source.

Key:
[1] = system: Mus musculus; experiment: Neurotoxicity in albino CF1 mouse assessed as minimal motor impairment at 30 mg/kg, ip after 4 hrs by rotarod test; type: toxicity, organism-based; set-up: dose 30 mg/kg, route intraperitoneal; conditions: in vivo
Procedure, shortened: (§1)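 Mice dosed ip at 30, 100 or 300 mg/kg, then tested 0.5 h and 4 h after administration in the MES or scMet test. Protection was recorded as animals protected over animals tested. Neurotoxicity was recorded as motor impairment or sedation, as animals affected over animals tested.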

[2] = system: Mus musculus; experiment: Anticonvulsant activity in albino CF1 mouse assessed as protection against maximal electroshock-induced seizures at 300 mg/kg, ip after 0.5 hrs; type: functional, organism-based; set-up: dose 300 mg/kg; procedure, shortened: as §1
[3] = system: Rattus norvegicus; experiment: Neurotoxicity in pilocarpine-induced status epilepticus Sprague-Dawley albino rat model assessed as minimal motor impairment at 30 mg/kg, ip after 1 hr by rotarod test; type: toxicity, organism-based; set-up: dose 30 mg/kg, route intraperitoneal; conditions: in vivo
Procedure, shortened: (§2)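 Rat pilocarpine status epilepticus model: test carbamate given at 0 or 30 min after the first observed Racine stage 3 motor seizure, which marks SE onset. Neurotoxicity was scored within the same model.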

[4] = system: Mus musculus; experiment: Anticonvulsant activity in albino CF1 mouse assessed as protection against subcutaneous metrazol-induced seizures at 300 mg/kg, ip after 0.5 hrs; type: functional, organism-based; set-up: dose 300 mg/kg; procedure, shortened: as §1
[5] = system: Rattus norvegicus; experiment: Anticonvulsant activity in Sprague-Dawley albino rat assessed as protection against maximal electroshock-induced seizures at 30 mg/kg, po after 30 mins; type: functional, organism-based; set-up: dose 30 mg/kg
Procedure, shortened: (§3)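 Rats dosed orally. Anti-MES protection was scored as animals protected over animals tested at each time after dosing. Neurotoxicity was scored as motor impairment or sedation, as animals affected over animals tested.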

[6] = system: Mus musculus; experiment: Anticonvulsant activity in albino CF1 mouse assessed as protection against subcutaneous metrazol-induced seizures at 30 mg/kg, ip after 0.5 hrs; type: functional, organism-based; set-up: dose 30 mg/kg; procedure, shortened: as §1
[7] = system: Mus musculus; experiment: Neurotoxicity in albino CF1 mouse assessed as minimal motor impairment at 100 mg/kg, ip after 4 hrs by rotarod test; type: toxicity, organism-based; set-up: dose 100 mg/kg, route intraperitoneal; conditions: in vivo; procedure, shortened: as §1
[8] = system: Mus musculus; experiment: Neurotoxicity in albino CF1 mouse assessed as minimal motor impairment at 300 mg/kg, ip after 4 hrs by rotarod test; type: toxicity, organism-based; set-up: dose 300 mg/kg, route intraperitoneal; conditions: in vivo; procedure, shortened: as §1
[9] = system: Rattus norvegicus; experiment: Neurotoxicity in pilocarpine-induced status epilepticus Sprague-Dawley albino rat model assessed as minimal motor impairment at 30 mg/kg, ip after 4 hrs by rotarod test; type: toxicity, organism-based; set-up: dose 30 mg/kg, route intraperitoneal; conditions: in vivo; procedure, shortened: as §2
[10] = system: Rattus norvegicus; experiment: Neurotoxicity in pilocarpine-induced status epilepticus Sprague-Dawley albino rat model assessed as minimal motor impairment at 30 mg/kg, ip after 2 hrs by rotarod test; type: toxicity, organism-based; set-up: dose 30 mg/kg, route intraperitoneal; conditions: in vivo; procedure, shortened: as §2
[11] = system: Rattus norvegicus; experiment: Anticonvulsant activity in Sprague-Dawley albino rat assessed as protection against maximal electroshock-induced seizures at 30 mg/kg, po after 2 hrs; type: functional, organism-based; set-up: dose 30 mg/kg; procedure, shortened: as §3
[12] = system: Mus musculus; experiment: Anticonvulsant activity in albino CF1 mouse assessed as protection against maximal electroshock-induced seizures at 100 mg/kg, ip after 4 hrs; type: functional, organism-based; set-up: dose 100 mg/kg; procedure, shortened: as §1
[13] = system: Rattus norvegicus; experiment: Neurotoxicity in pilocarpine-induced status epilepticus Sprague-Dawley albino rat model assessed as minimal motor impairment at 100 mg/kg, ip after 2 hrs by rotarod test; type: toxicity, organism-based; set-up: dose 100 mg/kg, route intraperitoneal; conditions: in vivo
[14] = system: Rattus norvegicus; experiment: Neurotoxicity in pilocarpine-induced status epilepticus Sprague-Dawley albino rat model assessed as minimal motor impairment at 300 mg/kg, ip after 0.25 hr by rotarod test; type: toxicity, organism-based; set-up: dose 300 mg/kg, route intraperitoneal; conditions: in vivo; procedure, shortened: as §2
[15] = system: Rattus norvegicus; experiment: Neurotoxicity in pilocarpine-induced status epilepticus Sprague-Dawley albino rat model assessed as minimal motor impairment at 300 mg/kg, ip after 0.5 hrs by rotarod test; type: toxicity, organism-based; set-up: dose 300 mg/kg, route intraperitoneal; conditions: in vivo; procedure, shortened: as §2
[16] = system: Mus musculus; experiment: Anticonvulsant activity in albino CF1 mouse assessed as protection against subcutaneous metrazol-induced seizures at 30 mg/kg, ip after 4 hrs; type: functional, organism-based; set-up: dose 30 mg/kg; procedure, shortened: as §1
[17] = system: Rattus norvegicus; experiment: Neurotoxicity in pilocarpine-induced status epilepticus Sprague-Dawley albino rat model assessed as minimal motor impairment at 300 mg/kg, ip after 4 hrs by rotarod test; type: toxicity, organism-based; set-up: dose 300 mg/kg, route intraperitoneal; conditions: in vivo; procedure, shortened: as §2
[18] = system: Mus musculus; experiment: Anticonvulsant activity in albino CF1 mouse assessed as protection against subcutaneous metrazol-induced seizures at 300 mg/kg, ip after 4 hrs; type: functional, organism-based; set-up: dose 300 mg/kg; procedure, shortened: as §1
[19] = system: Rattus norvegicus; experiment: Anticonvulsant activity in Sprague-Dawley albino rat assessed as protection against maximal electroshock-induced seizures at 30 mg/kg, po after 4 hrs; type: functional, organism-based; set-up: dose 30 mg/kg; procedure, shortened: as §3
[20] = system: Mus musculus; experiment: Anticonvulsant activity in albino CF1 mouse assessed as protection against subcutaneous metrazol-induced seizures at 100 mg/kg, ip after 0.5 hrs; type: functional, organism-based; set-up: dose 100 mg/kg; procedure, shortened: as §1
[21] = system: Rattus norvegicus; experiment: Neurotoxicity in pilocarpine-induced status epilepticus Sprague-Dawley albino rat model assessed as minimal motor impairment at 100 mg/kg, ip after 0.25 hr by rotarod test; type: toxicity, organism-based; set-up: dose 100 mg/kg, route intraperitoneal; conditions: in vivo
[22] = system: Rattus norvegicus; experiment: Neurotoxicity in pilocarpine-induced status epilepticus Sprague-Dawley albino rat model assessed as minimal motor impairment at 100 mg/kg, ip after 0.5 hrs by rotarod test; type: toxicity, organism-based; set-up: dose 100 mg/kg, route intraperitoneal; conditions: in vivo
[23] = system: Rattus norvegicus; experiment: Neurotoxicity in pilocarpine-induced status epilepticus Sprague-Dawley albino rat model assessed as minimal motor impairment at 300 mg/kg, ip after 1 hr by rotarod test; type: toxicity, organism-based; set-up: dose 300 mg/kg, route intraperitoneal; conditions: in vivo; procedure, shortened: as §2
[24] = system: Rattus norvegicus; experiment: Neurotoxicity in Sprague-Dawley albino rat assessed as minimal motor impairment at 30 mg/kg, po by rotarod test; type: toxicity, organism-based; set-up: dose 30 mg/kg, route oral; conditions: in vivo; procedure, shortened: as §3
[25] = system: Mus musculus; experiment: Anticonvulsant activity in albino CF1 mouse assessed as protection against maximal electroshock-induced seizures at 30 mg/kg, ip after 4 hrs; type: functional, organism-based; set-up: dose 30 mg/kg; procedure, shortened: as §1
[26] = system: Rattus norvegicus; experiment: Neurotoxicity in pilocarpine-induced status epilepticus Sprague-Dawley albino rat model assessed as minimal motor impairment at 100 mg/kg, ip after 4 hrs by rotarod test; type: toxicity, organism-based; set-up: dose 100 mg/kg, route intraperitoneal; conditions: in vivo
[27] = system: Rattus norvegicus; experiment: Anticonvulsant activity in Sprague-Dawley albino rat assessed as protection against maximal electroshock-induced seizures at 30 mg/kg, po after 15 mins; type: functional, organism-based; set-up: dose 30 mg/kg; procedure, shortened: as §3
[28] = system: Mus musculus; experiment: Anticonvulsant activity in albino CF1 mouse assessed as protection against subcutaneous metrazol-induced seizures at 100 mg/kg, ip after 4 hrs; type: functional, organism-based; set-up: dose 100 mg/kg; procedure, shortened: as §1
[29] = system: Rattus norvegicus; experiment: Anticonvulsant activity in Sprague-Dawley albino rat assessed as protection against maximal electroshock-induced seizures at 30 mg/kg, po after 1 hr; type: functional, organism-based; set-up: dose 30 mg/kg; procedure, shortened: as §3
[30] = system: Rattus norvegicus; experiment: Neurotoxicity in pilocarpine-induced status epilepticus Sprague-Dawley albino rat model assessed as minimal motor impairment at 30 mg/kg, ip after 0.25 hr by rotarod test; type: toxicity, organism-based; set-up: dose 30 mg/kg, route intraperitoneal; conditions: in vivo; procedure, shortened: as §2
[31] = system: Rattus norvegicus; experiment: Neurotoxicity in pilocarpine-induced status epilepticus Sprague-Dawley albino rat model assessed as minimal motor impairment at 300 mg/kg, ip after 2 hrs by rotarod test; type: toxicity, organism-based; set-up: dose 300 mg/kg, route intraperitoneal; conditions: in vivo; procedure, shortened: as §2
[32] = system: Mus musculus; experiment: Anticonvulsant activity in albino CF1 mouse assessed as protection against maximal electroshock-induced seizures at 30 mg/kg, ip after 0.5 hrs; type: functional, organism-based; set-up: dose 30 mg/kg; procedure, shortened: as §1
[33] = system: Rattus norvegicus; experiment: Neurotoxicity in pilocarpine-induced status epilepticus Sprague-Dawley albino rat model assessed as minimal motor impairment at 30 mg/kg, ip after 0.5 hrs by rotarod test; type: toxicity, organism-based; set-up: dose 30 mg/kg, route intraperitoneal; conditions: in vivo; procedure, shortened: as §2
[34] = system: Mus musculus; experiment: Anticonvulsant activity in albino CF1 mouse assessed as protection against maximal electroshock-induced seizures at 300 mg/kg, ip after 4 hrs; type: functional, organism-based; set-up: dose 300 mg/kg; procedure, shortened: as §1
[35] = system: Mus musculus; experiment: Neurotoxicity in albino CF1 mouse assessed as minimal motor impairment at 30 mg/kg, ip after 0.5 hrs by rotarod test; type: toxicity, organism-based; set-up: dose 30 mg/kg, route intraperitoneal; conditions: in vivo; procedure, shortened: as §1
[36] = system: Mus musculus; experiment: Neurotoxicity in albino CF1 mouse assessed as minimal motor impairment at 300 mg/kg, ip after 0.5 hrs by rotarod test; type: toxicity, organism-based; set-up: dose 300 mg/kg, route intraperitoneal; conditions: in vivo; procedure, shortened: as §1
[37] = system: Mus musculus; experiment: Neurotoxicity in albino CF1 mouse assessed as minimal motor impairment at 100 mg/kg, ip after 0.5 hrs by rotarod test; type: toxicity, organism-based; set-up: dose 100 mg/kg, route intraperitoneal; conditions: in vivo; procedure, shortened: as §1

Measured: Activity

CCCC(COC(N)=O)C(C)CC (racemic)
active: [2] | [4] | [34]
Toxic: [3] | [9] | [10] | [21] | [22] | [30] | [33]
Non-toxic: [1] | [7] | [8] | [13] | [14] | [15] | [17] | [23] | [24] | [26] | [31] | [35]
not listed: [36] | [37]
inactive: all other assays above

CC(COC(N)=O)CC(C)(C)C (racemic)
active: [2] | [4] | [34]
Toxic: [36] | [14] | [15] | [21] | [22] | [23] | [31]
inactive: [6] | [11] | [12] | [16] | [18] | [19] | [20] | [25] | [28] | [29] | [32]
not listed: [5] | [27]
Non-toxic: all other assays above
